Experiment [1] concerns the target T1, Gastrin/cholecystokinin type B receptor (Homo sapiens, UniProt P32239).
T1 sequence (P32239 whole entry): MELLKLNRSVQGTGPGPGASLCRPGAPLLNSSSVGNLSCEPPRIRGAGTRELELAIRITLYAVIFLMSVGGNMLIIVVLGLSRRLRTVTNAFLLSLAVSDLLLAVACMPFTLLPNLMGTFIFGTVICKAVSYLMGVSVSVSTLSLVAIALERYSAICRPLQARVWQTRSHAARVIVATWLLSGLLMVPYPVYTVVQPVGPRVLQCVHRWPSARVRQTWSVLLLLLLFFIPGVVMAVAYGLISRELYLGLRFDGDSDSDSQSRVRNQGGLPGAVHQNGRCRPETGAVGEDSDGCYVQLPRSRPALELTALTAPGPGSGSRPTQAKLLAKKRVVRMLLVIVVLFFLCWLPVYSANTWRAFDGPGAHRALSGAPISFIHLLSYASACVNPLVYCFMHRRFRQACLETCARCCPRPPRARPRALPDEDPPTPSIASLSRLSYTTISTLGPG
Description: Displacement of [125I]CCK from gastrin receptor isolated from human tumor tissues. The essentials: (§1)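 Surgically resected human tumor tissues expressing CCK-1 or gastrin receptors; 125I-CCK incubation medium with increasing amounts of competitor added to generate competitive inhibition curves.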
On the technique in general: In a radioligand displacement assay an active substance lowers the binding of a labelled ligand.

The target in experiment [2] is T2, Cholecystokinin receptor type A (Homo sapiens, UniProt P32238).
T2 sequence (P32238 whole entry): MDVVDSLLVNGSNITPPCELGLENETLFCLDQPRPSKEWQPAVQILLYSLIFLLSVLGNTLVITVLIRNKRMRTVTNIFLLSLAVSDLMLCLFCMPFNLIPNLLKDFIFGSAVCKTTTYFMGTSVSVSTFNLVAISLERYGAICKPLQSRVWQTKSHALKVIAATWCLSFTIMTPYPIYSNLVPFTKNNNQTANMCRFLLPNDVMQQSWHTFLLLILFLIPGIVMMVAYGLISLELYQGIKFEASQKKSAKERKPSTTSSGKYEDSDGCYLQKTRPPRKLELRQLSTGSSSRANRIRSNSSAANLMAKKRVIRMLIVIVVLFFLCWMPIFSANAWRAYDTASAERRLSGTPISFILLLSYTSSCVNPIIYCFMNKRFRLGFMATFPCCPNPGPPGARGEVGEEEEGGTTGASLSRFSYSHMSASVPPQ
The experiment can be described thus: Displacement of [125I]CCK from CCK1 receptor isolated from human tumor tissues. In a few lines:
as §1

Experiment [3] has as its target T3, Gastrin/cholecystokinin type B receptor (Rattus norvegicus, UniProt P30553).
T3 sequence (P30553 whole entry): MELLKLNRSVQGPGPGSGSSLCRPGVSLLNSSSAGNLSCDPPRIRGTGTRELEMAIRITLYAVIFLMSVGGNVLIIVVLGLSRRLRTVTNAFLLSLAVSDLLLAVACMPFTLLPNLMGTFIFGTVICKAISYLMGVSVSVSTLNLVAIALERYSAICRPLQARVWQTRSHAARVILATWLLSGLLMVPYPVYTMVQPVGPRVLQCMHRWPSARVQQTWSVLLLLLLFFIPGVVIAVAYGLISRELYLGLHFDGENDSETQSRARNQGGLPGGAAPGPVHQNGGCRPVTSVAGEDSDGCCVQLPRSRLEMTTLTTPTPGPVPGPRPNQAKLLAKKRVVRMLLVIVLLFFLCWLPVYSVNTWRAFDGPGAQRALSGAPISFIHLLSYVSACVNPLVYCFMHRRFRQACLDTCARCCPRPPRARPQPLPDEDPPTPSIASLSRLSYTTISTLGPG
Description: Agonist activity at gastrin receptor in rat AR4-2J cells assessed as intracellular calcium mobilization by fluorescence assay. It is filed as functional, cell-based. The essentials: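 AR4-2J cells seeded 50 000/well, cultured 1 day at 37 C, 5% CO2, then loaded with Ca dye in HBSS/20 mM HEPES with 2.5 mM probenecid for 1 h at 37 C. Peptides added as 1:3 serial dilutions in HBSS/HEPES/0.1% BSA/0.05% pluronic acid, diluted 1:6 on addition. Fluorescence (ex 485/em 525 nm) read 4 min at room temperature; Fmax with ionomycin; EC50 from four-parameter fit.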

From ChEMBL document CHEMBL1806401, “Highly improved metabolic stability and pharmacokinetics of indium-111-DOTA-gastrin conjugates for targeting of the gastrin receptor” (J Med Chem, 2011) come the findings set out here.

Peptide text beside a SMILES is read from it.

Consider `CSCC[C@H](NC(=O)[C@H](Cc1c[nH]c2ccccc12)NC(=O)CNC(=O)[C@H](Cc1ccc(O)cc1)NC(=O)[C@H](C)NC(=O)[C@@H](CO)NC(=O)[C@@H](CO)NC(=O)[C@@H](CO)NC(=O)CN1CCN(CC(=O)O)CCN(CC(=O)O)CCN(CC(=O)O)CC1)C(=O)N[C@@H](CC(=O)O)C(=O)N[C@@H](Cc1ccccc1)C(N)=O`, for which the figures for the half-maximal inhibitory concentration (IC50) in experiment [1] and in experiment [2] were 0.6 nM and over 700 nM, respectively.
Take `CSCC[C@H](NC(=O)[C@H](Cc1c[nH]c2ccccc12)NC(=O)CNC(=O)[C@H](Cc1ccc(O)cc1)NC(=O)[C@H](C)NC(=O)[C@@H](CCC(N)=O)NC(=O)[C@@H](CCC(N)=O)NC(=O)CN1CCN(CC(=O)O)CCN(CC(=O)O)CCN(CC(=O)O)CC1)C(=O)N[C@@H](CC(=O)O)C(=O)N[C@@H](Cc1ccccc1)C(N)=O`: the half-inhibitory concentration (IC50) (commonly the concentration needed to halve the response being measured) in experiment [1] is 0.8 nM; in experiment [2] it was over 700 nM.
`CCCC[C@H](NC(=O)[C@H](Cc1c[nH]c2ccccc12)NC(=O)CNC(=O)[C@H](Cc1ccc(O)cc1)NC(=O)[C@H](C)NC(=O)[C@@H](CCC(N)=O)NC(=O)[C@@H](CCC(N)=O)NC(=O)[C@@H](CCC(N)=O)NC(=O)CN1CCN(CC(=O)O)CCN(CC(=O)O)CCN(CC(=O)O)CC1)C(=O)N[C@@H](CC(=O)O)C(=O)N[C@@H](Cc1ccccc1)C(N)=O`: the IC50 in experiment [1] is 1.6 nM; in experiment [2], over 700 nM.
As for `CSCC[C@H](NC(=O)[C@H](Cc1c[nH]c2ccccc12)NC(=O)CNC(=O)[C@H](Cc1ccc(O)cc1)NC(=O)[C@H](C)NC(=O)[C@@H](CCC(N)=O)NC(=O)[C@@H](CCC(N)=O)NC(=O)[C@@H](CCC(N)=O)NC(=O)[C@@H](CCC(N)=O)NC(=O)CN1CCN(CC(=O)O)CCN(CC(=O)O)CCN(CC(=O)O)CC1)C(=O)N[C@@H](CC(=O)O)C(=O)N[C@@H](Cc1ccccc1)C(N)=O`, the IC50 in experiment [1] is 2.4 nM; in experiment [2], over 700 nM.
For `CSCC[C@H](NC(=O)[C@H](Cc1c[nH]c2ccccc12)NC(=O)CNC(=O)[C@H](Cc1ccc(O)cc1)NC(=O)[C@H](C)NC(=O)[C@H](CCC(=O)O)NC(=O)[C@H](CCC(=O)O)NC(=O)[C@H](CCC(=O)O)NC(=O)[C@H](CCC(=O)O)NC(=O)[C@H](CCC(=O)O)NC(=O)[C@H](CCC(=O)O)NC(=O)CN1CCN(CC(=O)O)CCN(CC(=O)O)CCN(CC(=O)O)CC1)C(=O)N[C@@H](CC(=O)O)C(=O)N[C@@H](Cc1ccccc1)C(N)=O` the same measures were 0.7 nM and over 700 nM.
For `CSCC[C@H](NC(=O)[C@H](Cc1c[nH]c2ccccc12)NC(=O)CNC(=O)[C@H](Cc1ccc(O)cc1)NC(=O)[C@H](C)NC(=O)[C@@H](CO)NC(=O)[C@@H](CO)NC(=O)CN1CCN(CC(=O)O)CCN(CC(=O)O)CCN(CC(=O)O)CC1)C(=O)N[C@@H](CC(=O)O)C(=O)N[C@@H](Cc1ccccc1)C(N)=O`, the IC50 is 0.9 nM in experiment [1] and over 700 nM in experiment [2].
Consider `CSCC[C@H](NC(=O)[C@H](Cc1c[nH]c2ccccc12)NC(=O)CNC(=O)[C@H](Cc1ccc(O)cc1)NC(=O)[C@H](C)NC(=O)[C@@H](CCC(N)=O)NC(=O)[C@@H](CCC(N)=O)NC(=O)[C@@H](CCC(N)=O)NC(=O)CN1CCN(CC(=O)O)CCN(CC(=O)O)CCN(CC(=O)O)CC1)C(=O)N[C@@H](CC(=O)O)C(=O)N[C@@H](Cc1ccccc1)C(N)=O` (HELM PEPTIDE1{[O=C(O)CN1CCN(CC(=O)O)CCN(CC(=O)[*:2])CCN(CC(=O)O)CC1].[dQ].[dQ].[dQ].A.Y.G.W.M.D.F.[am]}$$$$V2.0), for which the figures for the IC50 in experiment [1] and in experiment [2] were 3.6 nM and over 700 nM, respectively. Further, the EC50 (commonly the concentration giving half of the maximal effect) in experiment [3] worked out at 0.27 nM.
Take `CSCC[C@H](NC(=O)[C@H](Cc1c[nH]c2ccccc12)NC(=O)CNC(=O)[C@H](Cc1ccc(O)cc1)NC(=O)[C@H](C)NC(=O)[C@@H](CCC(N)=O)NC(=O)[C@@H](CCC(N)=O)NC(=O)[C@@H](CCC(N)=O)NC(=O)[C@@H](CCC(N)=O)NC(=O)[C@@H](CCC(N)=O)NC(=O)[C@@H](CCC(N)=O)NC(=O)CN1CCN(CC(=O)O)CCN(CC(=O)O)CCN(CC(=O)O)CC1)C(=O)N[C@@H](CC(=O)O)C(=O)N[C@@H](Cc1ccccc1)C(N)=O` (HELM PEPTIDE1{[O=C(O)CN1CCN(CC(=O)O)CCN(CC(=O)[*:2])CCN(CC(=O)O)CC1].[dQ].[dQ].[dQ].[dQ].[dQ].[dQ].A.Y.G.W.M.D.F.[am]}$$$$V2.0): the IC50 was 2.4 nM in experiment [1] and over 700 nM in experiment [2]. The concentration giving a half-maximal response (EC50) in experiment [3] turned out to be 0.41 nM.
